23 molecules from ChEMBL document CHEMBL5380827, “Structure-Based Design of Y-Shaped Covalent TEAD Inhibitors” (J Med Chem, 2023) can be followed below.

A short description of assay [1]: Inhibition of N-terminal GST/His6-tagged human recombinant TEAD1 (209 to 424 residues)/YBD (unknown origin) incubated for 5 hrs by TR-FRET assay. The method, boiled down:
(§1)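 His-tagged TEAD YAP-binding domain protein (100 nM), expressed in Rosetta(DE3) pLysS and purified by cobalt resin then gel filtration. Protein preincubated with inhibitor for 5 h in 50 mM HEPES pH 7.5, 200 mM NaCl, 0.1% Pluronic F-68. Then 800 nM tracer WZJ-10 and anti-6His Tb cryptate (50 ng/mL final) added; TR-FRET read at 490/520 nm. Mean ± SEM of two experiments, each in biological triplicate.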

Assay [2] can be described thus: Inhibition of TEAD transcriptional activity in human NCI-H226 cells assessed as luciferase activity measured for 3 days by reporter gene assay. Format: cell-based. The note with it: NCI-H226, 72 h. The method, boiled down: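 NCI-H226 cells transduced with a pan-TEAD response element luciferase reporter lentivirus (8 μg/mL polybrene) and puromycin-selected. Seeded at 1000 cells per well in 384-well plates and treated with inhibitor for 3 days. Luciferase read with One-Glo and normalized to CellTiter-Glo viability.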
On the technique in general: A reporter such as luciferase makes a cellular process visible.

Assay [3] is described as follows: Inhibition of N-terminal His6-tagged human recombinant TEAD4 (209 to 427 residues)/ recombinant YBD (unknown origin) incubated for 5 hrs by TR-FRET assay. Summed up:
as §1
For orientation: Time-resolved FRET reads energy transfer from a long-lived donor to a nearby acceptor.

Assay [4] can be described thus: Inhibition of N-terminal His6-tagged human recombinant TEAD2 (217 to 447 residues)/ recombinant YBD (unknown origin) incubated for 5 hrs by TR-FRET assay. Summed up: as §1
A short description of assay [5]: Inhibition of N-terminal His6-tagged human recombinant TEAD3 (216 to 434 residues)/ recombinant YBD (unknown origin) incubated for 5 hrs by TR-FRET assay. The method, boiled down:
as §1

A short description of assay [6]: Antiproliferative activity against human 94T778 cells assessed as reduction in cell viability measured for 5 days by celliter-glo assay. The note with it: 94T778, 120 h. It counts as functional, cell-based. The method, boiled down: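 94T778 well-differentiated liposarcoma cells grown in RPMI1640 with 10% FBS and 1% penicillin/streptomycin. Treated with inhibitor for 5 days and viability read as CellTiter-Glo luminescence. Mean ± SD of n = 3 biological independent samples.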

In assay [7] the test system is NCI-H226. Description: Antiproliferative activity against human NCI-H226 cells assessed as reduction in cell viability measured for 5 days by celliter-glo assay. Format: functional, cell-based. The note with it: NCI-H226, 120 h. Summed up:
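NCI-H226 mesothelioma cells grown in RPMI1640 with 10% FBS and 1% penicillin/streptomycin, seeded at 100 cells per well in 384-well plates. Inhibitor added by digital dispenser, 5-day incubation. CellTiter-Glo luminescence read after 20 min, normalized to DMSO-treated samples. Mean ± SD of n = 3 biological independent samples.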

Consider `C=CC(=O)N1C[C@@H](n2cc(-c3cccnc3)nn2)[C@H](OCc2ccc(C(F)(F)F)nc2)C1` (racemic), for which the IC50 in assay [1] is 391 nM; in assay [2], 2210 nM; in assay [3] it was more than 10000 nM; in assay [4], 911 nM; in assay [5], 834 nM.
`C=CC(=O)N1CC[C@@H](OCc2ccc(C(F)(F)F)cc2)[C@H](Nc2ncc(F)cn2)C1` (racemic): the IC50 turned out to be 56 nM in assay [1]; 1020 nM in assay [6]; 171 nM in assay [2]; 427 nM in assay [3]; 1240 nM in assay [4]; 121 nM in assay [5]. Also, the IC50 in assay [7] worked out at 246 nM.
For `Cc1cccc([C@H](C)NC(=O)c2ccc3c(-c4ccc(C(F)(F)F)cc4)cccc3c2)n1`, the IC50 in assay [1] stood at 31 nM; in assay [3], 35 nM; in assay [4], 40 nM; in assay [5] it was 19 nM.
Regarding `C=CC(=O)N1C[C@@H](n2ncccc2=O)[C@H](OCc2ccc(C(F)(F)F)cc2)C1` (racemic), the IC50 in assay [1] came to 42 nM; in assay [6], 214 nM; in assay [2] it was 90 nM; in assay [3], 98 nM; in assay [4], 103 nM; in assay [5], 50 nM. For the same molecule, the IC50 in assay [7] is 150 nM.
For the molecule `C=CC(=O)N1C[C@@H](Nc2ncccn2)[C@H](OCc2ccc(C(F)(F)F)cc2)C1` (racemic), the IC50 in assay [1] was determined as 29 nM; in assay [6] it was 34 nM; in assay [2], 14 nM; in assay [3], 25 nM; in assay [4], 9 nM; in assay [5] it was 30 nM. In addition, the IC50 in assay [7] worked out at 16 nM.
Take `CN(C)C/C=C/C(=O)N1C[C@@H](n2cc(-c3cccnc3)nn2)[C@H](OCc2ccc(C(F)(F)F)cc2)C1`: the IC50 in assay [1] is 1030 nM; in assay [2], 1710 nM; in assay [3], more than 10000 nM; in assay [4], more than 10000 nM; in assay [5] it was 1640 nM.
As for `C=CC(=O)N1CCN(c2ncccn2)CC(OCc2ccc(C(F)(F)F)cc2)C1` (racemic), the IC50 was found to be 80 nM in assay [1]; 522 nM in assay [2]; 236 nM in assay [3]; 578 nM in assay [4]; 429 nM in assay [5].
As for `C=CC(=O)N1C[C@@H](Cc2ccccn2)[C@H](OCc2ccc(C(F)(F)F)cc2)C1` (racemic), the IC50 in assay [1] is 33 nM; in assay [6] it was 612 nM; in assay [2], 58 nM; in assay [3], 62 nM; in assay [4] it was 192 nM; in assay [5], 48 nM. Also, the half-maximal inhibitory concentration (IC50) in assay [7] turned out to be 186 nM.
For `C=CC(=O)N1C[C@@H](n2cc(-c3cccnc3)nn2)[C@H](OCc2cc(Cl)cc(C(F)(F)F)c2)C1` (racemic), the IC50 in assay [1] is 425 nM; in assay [2], 985 nM; in assay [3] it was more than 10000 nM; in assay [4], 230 nM; in assay [5], 426 nM.
For `C=CC(=O)N1C[C@@H](n2cc(-c3ccncn3)nn2)[C@H](OCc2ccc(C(F)(F)F)cc2)C1` (racemic), the IC50 in assay [1] turned out to be 40 nM; in assay [2] it was 206 nM; in assay [3], 718 nM; in assay [4], 103 nM; in assay [5] it was 51 nM.
As to `C=CC(=O)N1C[C@@H](n2cccn2)[C@H](OCc2ccc(C(F)(F)F)cc2)C1` (racemic), the IC50 amounted to 56 nM in assay [1]; 258 nM in assay [6]; 131 nM in assay [2]; 111 nM in assay [3]; 178 nM in assay [4]; 36 nM in assay [5]. In addition, the IC50 in assay [7] was 368 nM.
Take `C=CC(=O)N1C[C@@H](n2cc(-c3cccnc3)nn2)[C@H](OCC2CCC(F)(F)CC2)C1` (racemic): the IC50 in assay [1] is 264 nM; in assay [2] it was 467 nM; in assay [3], 685 nM; in assay [4], 50 nM; in assay [5], 68 nM.
For `C=C(C(=O)N1C[C@@H](n2cc(-c3cccnc3)nn2)[C@H](OCc2ccc(C(F)(F)F)cc2)C1)C(F)(F)F` the same measures were 42 nM, 2740 nM, more than 10000 nM, 19 nM and 19 nM.
Take `CC#CC(=O)N1C[C@@H](n2cc(-c3cccnc3)nn2)[C@H](OCc2ccc(C(F)(F)F)cc2)C1`: the IC50 in assay [1] was 44 nM; in assay [2], 229 nM; in assay [3], more than 10000 nM; in assay [4], 459 nM; in assay [5], 47 nM.
In the case of `C=CC(=O)N1C[C@@H](Nc2ncc(F)cn2)[C@H](OCc2ccc(C(F)(F)F)cc2)C1` (racemic), the half-maximal inhibitory concentration (IC50) in assay [1] is 30 nM; in assay [6], 114 nM; in assay [2], 16 nM; in assay [3], 21 nM; in assay [4] it was 17 nM; in assay [5], 26 nM. Further, the IC50 in assay [7] came to 28 nM.
As to `C=CC(=O)N1C[C@@H](n2cc(-c3cccnc3)nn2)[C@H](OCc2ccc(C(F)(F)F)cc2)C1` (racemic), the IC50 in assay [1] stood at 37 nM; in assay [6], 173 nM; in assay [2], 106 nM; in assay [3], 25 nM; in assay [4], 49 nM; in assay [5], 26 nM. Besides, the IC50 in assay [7] is 63 nM.
As to `C=CC(=O)N1C[C@@H](n2cc(-c3cccnc3)nn2)[C@H](OCc2cc(C(F)(F)F)ccc2Cl)C1` (racemic), the IC50 turned out to be 100 nM in assay [1]; 1720 nM in assay [2]; 4430 nM in assay [3]; 604 nM in assay [4]; 215 nM in assay [5].
For `C=CC(=O)N1C[C@@H](n2cc(-c3cccnc3)nn2)[C@H](OCc2ccc(C(F)(F)F)cn2)C1` (racemic) the same measures were 207 nM, 670 nM, 2480 nM, 230 nM and 144 nM.
For `C=CC(=O)N1C[C@@H](n2ccnn2)[C@H](OCc2ccc(C(F)(F)F)cc2)C1` (racemic) the same measures were 31 nM, 153 nM, 406 nM, 79 nM and 20 nM.
In the case of `C=C(F)C(=O)N1C[C@@H](n2cc(-c3cccnc3)nn2)[C@H](OCc2ccc(C(F)(F)F)cc2)C1`, the IC50 in assay [1] amounted to 29 nM; in assay [6], 173 nM; in assay [2], 86 nM; in assay [3], 467 nM; in assay [4], 197 nM; in assay [5] it was 31 nM. Moreover, the IC50 in assay [7] is 131 nM.
In the case of `C=C(F)C(=O)N1C[C@@H](Nc2ncccn2)[C@H](OCc2ccc(C(F)(F)F)cc2)C1`, the IC50 in assay [1] amounted to 47 nM; in assay [6], 40 nM; in assay [2], 17 nM; in assay [3] it was 71 nM; in assay [4], 275 nM; in assay [5], 32 nM. Moreover, the IC50 in assay [7] amounted to 24 nM.
For the molecule `C=CC(=O)N1C[C@@H](n2cc(-c3cccnc3)nn2)[C@H](OCC23CC4CC(CC(C4)C2)C3)C1` (mixture of isomers), the IC50 came out at 118 nM in assay [1]; 1380 nM in assay [2]; 604 nM in assay [3]; 26 nM in assay [4]; 38 nM in assay [5].
For `C=CC(=O)N1C[C@@H](OCc2ccc(C(F)(F)F)cc2)[C@H](c2ccc(S(C)(=O)=O)cc2)C1` (racemic), in that order: 51 nM, 153 nM, 83 nM, 305 nM and 51 nM.

Usually IC50 stands for the concentration that inhibits the measured activity by half.
